Measured values reported in ChEMBL document CHEMBL4028818, “Tricyclic 4,4-dimethyl-3,4-dihydrochromeno[3,4-d]imidazole derivatives as microsomal prostaglandin E2 synthase-1 (mPGES-1) inhibitors: SAR and in vivo efficacy in hyperalgesia pain model” (Bioorg Med Chem Lett, 2017).

Assays:
CYP1A2 = target: T1, CYP1A2 (Homo sapiens, UniProt P05177); experiment: (§1) Inhibition of CYP1A2 in human liver microsomes at 10 uM measured after 20 mins in presence of NADPH by LC/MS/MS analysis relative to control; format: ADME; details: liver microsomes
T1 sequence (P05177 whole entry): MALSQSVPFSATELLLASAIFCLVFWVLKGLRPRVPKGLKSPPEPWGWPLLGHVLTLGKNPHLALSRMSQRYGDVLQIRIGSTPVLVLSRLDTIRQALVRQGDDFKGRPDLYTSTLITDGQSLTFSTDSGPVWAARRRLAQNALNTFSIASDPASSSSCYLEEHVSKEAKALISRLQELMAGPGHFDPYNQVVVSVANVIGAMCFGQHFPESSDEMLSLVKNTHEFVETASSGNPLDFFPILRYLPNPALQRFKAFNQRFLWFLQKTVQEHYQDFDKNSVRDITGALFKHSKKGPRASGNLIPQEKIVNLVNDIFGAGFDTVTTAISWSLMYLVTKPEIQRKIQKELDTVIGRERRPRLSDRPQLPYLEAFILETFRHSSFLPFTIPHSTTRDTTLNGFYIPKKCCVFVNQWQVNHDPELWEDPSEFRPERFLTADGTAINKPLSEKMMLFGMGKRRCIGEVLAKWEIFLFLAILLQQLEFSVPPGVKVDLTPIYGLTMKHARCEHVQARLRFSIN
In short: (§2)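 CYP isoforms 1A2, 2D6, 3A4, 2C9 and 2C19 were tested at 1 and 10 µM. Results are % inhibition compared with a no-inhibitor control, run in triplicate.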

[1] = Drug uptake in CSF of Dunkin Hartley guinea pig model of LPS-induced thermal hyperalgesia pain at 200 mg/kg, po qd measured 7 hrs post dose by LC/MS/MS analysis; format: ADME, organism-based, Cavia porcellus, Cerebrospinal fluid; details: read-out: Drug uptake
In short: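 In the guinea pig LPS thermal hyperalgesia model, plasma and CSF drug levels were measured at the pharmacodynamic time point after oral dosing. Concentrations are means of n = 8 animals per dose group.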

Cytochrome P450 1A2 = target: T2, Cytochrome P450 1A2 (Homo sapiens, UniProt P05177); experiment: as §1; format: ADME; details: microsomes, 20 min, 10 µM; in short: as §2
T2 sequence (P05177 whole entry): T1 sequence (P05177 whole entry)

inhibition at 20 min, 10 µM (CYP1A2) [%]	concentration at 7 h [1] [nM]	inhibition (INH) (Cytochrome P450 1A2)	SMILES
33.9	–	–	CC1(C)Oc2cc(C#Cc3cc(Cl)ccc3F)ccc2-c2[nH]c(-c3c(F)cccc3Cl)nc21
–	9.22	Not Active	CC1(C)Oc2cc(-c3cccc(OC(F)(F)F)c3)ccc2-c2[nH]c(-c3c(F)cccc3Cl)nc21
